Results taken from PubChem BioAssay AID488936 (Broad Institute, 2010).
Active and inactive are the calls of the source.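 Rule for the calls: active = compounds lowering caspase luminescence whose fitted AC50 is at most ten times their top valid dose; inconclusive = flat partial inhibition or a poor quality curve fit; inactive = the rest.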

Test: reduction of caspase-3/7 signal in INS-1E – INS-1E rat cells, dry powder, set 2, orthogonal assay for beta-cell apoptosis inhibitor project, dose response (AID 488936)
Settings: INS-1E cytokine-induced caspase-3/7 luminescence, 48 h; at 23.5 µM (top of the series)
How it was run: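 Assay system: rat INS-1E insulinoma cells; Reagent: IFN-gamma, TNF-alpha and IL-1β cytokine cocktail; Control set: SAHA positive control; Measure: IC50 of caspase-3/7 activity from concentration-response curve; Detection: Luciferase-based luminescence, Caspase-Glo 3/7 reagent; Times: 48 h cytokine and compound exposure, 1 h detection.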

Compound	activity change, negative = inhibition
COc1ccc(S(=O)(=O)N(C)C[C@@H]2Oc3c(NC(=O)C4CCOCC4)cccc3C(=O)N([C@@H](C)CO)C[C@H]2C)cc1	-8.46% (inactive)
COc1ccc(S(=O)(=O)N(C)C[C@@H]2Oc3c(NS(=O)(=O)c4ccc(C)cc4)cccc3C(=O)N([C@@H](C)CO)C[C@H]2C)cc1	-2.16% (inactive)
C[C@@H]1CN([C@@H](C)CO)C(=O)c2cccc(NC(=O)Nc3cccc4ccccc34)c2O[C@H]1CN(C)C(=O)Nc1ccc(C(F)(F)F)cc1	45.3% (inactive)
COc1ccc(S(=O)(=O)N(C)C[C@@H]2Oc3c(NC(=O)Nc4ccc(F)cc4)cccc3C(=O)N([C@@H](C)CO)C[C@H]2C)cc1	-9.69% (inactive)
COc1ccc(S(=O)(=O)N(C)C[C@@H]2Oc3c(cccc3N(C)C)C(=O)N([C@@H](C)CO)C[C@H]2C)cc1	-4.48% (inactive)

Same assay, conditions: INS-1E cytokine-induced caspase-3/7 luminescence, 48 h; at 26 µM (top of the series)

Compound	activity change, negative = inhibition
COc1ccc(S(=O)(=O)N(C)C[C@@H]2Oc3ccc(NC(=O)Nc4cccc5ccccc45)cc3C(=O)N([C@@H](C)CO)C[C@H]2C)cc1	5.17% (inactive)
C[C@@H]1CN([C@@H](C)CO)C(=O)c2cccc(NC(=O)Nc3cccc4ccccc34)c2O[C@H]1CN(C)S(=O)(=O)c1cccs1	4.63% (inactive)
COc1ccc(S(=O)(=O)N(C)C[C@@H]2Oc3c(NC(=O)C4CCCCC4)cccc3C(=O)N([C@@H](C)CO)C[C@H]2C)cc1	-7.12% (inactive)
COc1ccccc1S(=O)(=O)N(C)C[C@@H]1Oc2c(NC(=O)Nc3cccc4ccccc34)cccc2C(=O)N([C@@H](C)CO)C[C@H]1C	-13% (inactive)
C[C@@H]1CN([C@@H](C)CO)C(=O)c2cccc(NC(=O)Nc3cccc4ccccc34)c2O[C@H]1CN(C)S(=O)(=O)c1ccccc1	6.84% (inactive)
Cc1noc(C)c1NC(=O)N(C)C[C@@H]1Oc2c(NC(=O)Nc3cccc4ccccc34)cccc2C(=O)N([C@@H](C)CO)C[C@H]1C	-0.569% (inactive)
COc1ccc(S(=O)(=O)N(C)C[C@@H]2Oc3c(NS(=O)(=O)c4cn(C)cn4)cccc3C(=O)N([C@@H](C)CO)C[C@H]2C)cc1	-6.15% (inactive)
C[C@@H]1CN([C@@H](C)CO)C(=O)c2cccc(NC(=O)Nc3cccc4ccccc34)c2O[C@H]1CN(C)S(=O)(=O)c1cn(C)cn1	-1.53% (inactive)
COc1ccc(S(=O)(=O)Nc2cccc3c2O[C@@H](CN(C)S(=O)(=O)c2ccc(OC)cc2)[C@H](C)CN([C@@H](C)CO)C3=O)cc1	-1.2% (inactive)
COc1ccc(S(=O)(=O)N(C)C[C@@H]2Oc3c(NC(=O)c4nc5ccccc5s4)cccc3C(=O)N([C@@H](C)CO)C[C@H]2C)cc1	-4.53% (inactive)
C[C@@H]1CN([C@@H](C)CO)C(=O)c2cccc(NC(=O)Nc3cccc4ccccc34)c2O[C@H]1CN(C)CC1CC1	-6.43% (inactive)
Cc1ccc(S(=O)(=O)N(C)C[C@@H]2Oc3c(NC(=O)Nc4ccccc4)cccc3C(=O)N([C@@H](C)CO)C[C@H]2C)cc1	-11.7% (inactive)
Cc1ccc(S(=O)(=O)N(C)C[C@@H]2Oc3c(NC(=O)Nc4ccccc4)cccc3C(=O)N([C@H](C)CO)C[C@H]2C)cc1	-10.7% (inactive)
C[C@@H]1CN([C@@H](C)CO)C(=O)c2cccc(NC(=O)Nc3cccc4ccccc34)c2O[C@H]1CN(C)C(=O)Nc1ccc2c(c1)OCO2	32.4% (inactive)
COc1ccc(S(=O)(=O)N(C)C[C@@H]2Oc3c(NC(=O)Nc4ccc(F)cc4)cccc3C(=O)N([C@H](C)CO)C[C@H]2C)cc1	-6.01% (inactive)
Cc1ccc(S(=O)(=O)N(C)C[C@H]2Oc3c(NC(=O)Nc4cccc5ccccc45)cccc3C(=O)N([C@@H](C)CO)C[C@@H]2C)cc1	29.7% (inactive)
C[C@@H]1CN([C@H](C)CO)C(=O)c2cccc(NC(=O)Nc3cccc4ccccc34)c2O[C@H]1CN(C)S(=O)(=O)c1ccc(Cl)cc1	-4.82% (inactive)
COc1cccc(S(=O)(=O)N(C)C[C@@H]2Oc3c(NC(=O)Nc4cccc5ccccc45)cccc3C(=O)N([C@@H](C)CO)C[C@H]2C)c1	14.2% (inactive)
COc1ccc(S(=O)(=O)N(C)C[C@@H]2Oc3c(NC(=O)c4ccc(-c5nccs5)cc4)cccc3C(=O)N([C@@H](C)CO)C[C@H]2C)cc1	6.99% (inactive)
COc1ccc(S(=O)(=O)N(C)C[C@H]2Oc3c(NC(=O)Nc4cccc5ccccc45)cccc3C(=O)N([C@@H](C)CO)C[C@@H]2C)cc1	-9.65% (inactive)
COc1ccc(S(=O)(=O)N(C)C[C@H]2Oc3c(NC(=O)Nc4cccc5ccccc45)cccc3C(=O)N([C@H](C)CO)C[C@H]2C)cc1	-14.4% (inactive)
C[C@@H]1CN([C@@H](C)CO)C(=O)c2cccc(NS(=O)(=O)c3ccccc3)c2O[C@H]1CN(C)Cc1ccc(C(F)(F)F)cc1	7.22% (inactive)
COc1ccc(NC(=O)N(C)C[C@@H]2Oc3c(NC(=O)Nc4cccc5ccccc45)cccc3C(=O)N([C@@H](C)CO)C[C@H]2C)cc1	18.3% (inactive)
COc1ccc(S(=O)(=O)N(C)C[C@@H]2Oc3c(NC(=O)c4cccc5ccccc45)cccc3C(=O)N([C@@H](C)CO)C[C@H]2C)cc1	-10.7% (inactive)

Compound	activity change, negative = inhibition
C[C@@H]1CN([C@@H](C)CO)C(=O)c2cccc(NC(=O)Nc3cccc4ccccc34)c2O[C@H]1CN(C)S(=O)(=O)c1ccc2c(c1)OCC2	3.67% (inactive)
Cc1ccc(S(=O)(=O)N(C)C[C@@H]2Oc3c(NC(=O)Nc4ccc(F)cc4)cccc3C(=O)N([C@H](C)CO)C[C@H]2C)cc1	-5.96% (inactive)
C[C@@H]1CN([C@@H](C)CO)C(=O)c2cccc(NC(=O)Nc3ccccc3)c2O[C@H]1CN(C)S(=O)(=O)c1ccc(F)cc1	-13.5% (inactive)
COc1ccc(S(=O)(=O)N(C)C[C@@H]2Oc3c(NC(=O)Nc4c(C)noc4C)cccc3C(=O)N([C@@H](C)CO)C[C@H]2C)cc1	-11.7% (inactive)
COc1ccc(S(=O)(=O)N(C)C[C@@H]2Oc3c(NC(=O)Nc4cccc5ccccc45)cccc3C(=O)N([C@@H](C)CO)C[C@H]2C)cc1Cl	12.6% (inactive)
COc1ccc(S(=O)(=O)N(C)C[C@@H]2Oc3c(NC(=O)Nc4cccc5ccccc45)cccc3C(=O)N(C(C)C)C[C@H]2C)cc1	-6.92% (inactive)
COc1ccc(S(=O)(=O)N(C)C[C@@H]2Oc3c(NC(=O)c4cnccn4)cccc3C(=O)N([C@@H](C)CO)C[C@H]2C)cc1	-2.35% (inactive)
COc1ccc(S(=O)(=O)N(C)C[C@@H]2Oc3c(NC(=O)NC(C)C)cccc3C(=O)N([C@@H](C)CO)C[C@H]2C)cc1	-8.08% (inactive)
C[C@@H]1CN([C@@H](C)CO)C(=O)c2cccc(NC(=O)Nc3cccc4ccccc34)c2O[C@H]1CN(C)S(=O)(=O)c1ccc(Cl)cc1	6.46% (inactive)
Cc1ccc(S(=O)(=O)N(C)C[C@@H]2Oc3c(NC(=O)Nc4cccc5ccccc45)cccc3C(=O)N([C@@H](C)CO)C[C@H]2C)cc1	11.5% (inactive)
COc1ccc(NC(=O)Nc2cccc3c2O[C@@H](CN(C)S(=O)(=O)c2ccc(OC)cc2)[C@H](C)CN([C@@H](C)CO)C3=O)cc1	-9.51% (inactive)
COc1ccc(S(=O)(=O)N(C)C[C@@H]2Oc3c(NC(=O)Nc4ccccc4)cccc3C(=O)N([C@H](C)CO)C[C@H]2C)cc1	-7.43% (inactive)
C[C@@H]1CN([C@@H](C)CO)C(=O)c2cccc(NC(=O)Nc3cccc4ccccc34)c2O[C@H]1CN(C)S(=O)(=O)c1ccc2c(c1)oc(=O)n2C	0.941% (inactive)
COc1ccc(S(=O)(=O)N(C)C[C@@H]2Oc3c(NC(=O)Nc4cccc5ccccc45)cccc3C(=O)N([C@@H](C)CO)C[C@H]2C)c(OC)c1	-12.9% (inactive)
C[C@@H]1CN([C@H](C)CO)C(=O)c2cccc(NC(=O)Nc3ccc(F)cc3)c2O[C@H]1CN(C)S(=O)(=O)c1ccc(Cl)cc1	10.4% (inactive)
COc1ccc(S(=O)(=O)N(C)C[C@H]2Oc3c(NC(=O)Nc4cccc5ccccc45)cccc3C(=O)N([C@H](C)CO)C[C@@H]2C)cc1	3.23% (inactive)
C[C@@H]1CN([C@H](C)CO)C(=O)c2cccc(NC(=O)Nc3ccccc3)c2O[C@H]1CN(C)S(=O)(=O)c1ccc(F)cc1	-4.27% (inactive)
COc1ccc(S(=O)(=O)N(C)C[C@@H]2Oc3c(NC(=O)Nc4cccc5ccccc45)cccc3C(=O)N([C@H](C)CO)C[C@@H]2C)cc1	-4.27% (inactive)
C[C@@H]1CN([C@@H](C)CO)C(=O)c2cccc(NC(=O)Nc3ccc(F)cc3)c2O[C@H]1CN(C)S(=O)(=O)c1ccc(F)cc1	-8.56% (inactive)
C[C@@H]1CN([C@@H](C)CO)C(=O)c2cccc(NC(=O)Nc3cccc4ccccc34)c2O[C@H]1CN(C)C(=O)Nc1ccc(F)cc1	19.9% (inactive)
COc1ccc(S(=O)(=O)N(C)C[C@@H]2Oc3c(NS(=O)(=O)c4ccc(F)cc4)cccc3C(=O)N([C@@H](C)CO)C[C@H]2C)cc1	-9.27% (inactive)
COc1ccc(S(=O)(=O)N(C)C[C@@H]2Oc3c(NC(=O)NC4CCCCC4)cccc3C(=O)N([C@@H](C)CO)C[C@H]2C)cc1	-7.02% (inactive)
Cc1ccc(S(=O)(=O)N(C)C[C@@H]2Oc3c(NC(=O)Nc4ccc(F)cc4)cccc3C(=O)N([C@@H](C)CO)C[C@H]2C)cc1	-11% (inactive)
C[C@@H]1CN([C@@H](C)CO)C(=O)c2cccc(NC(=O)Nc3cccc4ccccc34)c2O[C@H]1CN(C)S(=O)(=O)c1ccc(OC(F)(F)F)cc1	100% (inactive)
